Experimental data taken from the RNAGym collection of RNA variant scans (doi:10.1002/anie.201605470).

B1: Osa-1-4 twister ribozyme (parent)
chain: CCGCCUAACACUGCCAAUGCCGGUCCCAAGCCCGGAUAAAAGUGGAGGGGGCGG

Variants of: B1
Experiment: self-cleavage, relative activity (ratio to wild type); higher = more cleavage; co-transcriptional
Procedure, shortened: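 The 48 positions downstream of the cleavage site in a 54-nucleotide Oryza sativa twister ribozyme template were synthesised at 97 % wild-type base and 1 % of each other base. The template was transcribed in vitro at 37 °C for 2 h, with self-cleavage allowed during transcription. Reads with or without upstream sequence after deep sequencing marked cleavage status, and relative activity is fraction cleaved normalised to wild type.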

Row | Variant | self-cleavage
1 | C27A C52U | 0.33
2 | C27A C52A | 0.23
3 | C27A C52G | 0.25
4 | C27A G13U | 0.02
5 | C27A G13A | 0.03
6 | C27A G13C | 0.01
7 | C27A C31G | 0.04
8 | C27A C31U | 0.09
9 | C27A C31A | 0.06
10 | C27G G13C | 0.01
11 | C27G G13U | 0.01
12 | C27G G13A | 0.03
13 | C27A G49U | 0.04
14 | C27A G49A | 0.04
15 | C27A G49C | 0.03
16 | C27A G50C | 0.08
17 | C27A G50U | 0.1
18 | C27A G50A | 0.22
19 | C27G C32U | 0.05
20 | C27G C32A | 0.02
21 | C27G C32G | 0.05
22 | C27U G35U | 0.19
23 | C27U G35A | 0.31
24 | C27U G35C | 0.06

Row | Variant | self-cleavage
25 | C27G G54U | 0.12
26 | C27G G54A | 0.06
27 | C27G G54C | 0.04
28 | C26U C27A | 0.07
29 | C26U C27G | 0.06
30 | C26U C27U | 0.24
31 | C27G U18C | 0.09
32 | C27G U18A | 0.09
33 | C27G U18G | 0.17
34 | C27U C9G | 0.09
35 | C27U C9A | 0.02
36 | C27U C9U | 0.1
37 | C26U G51C | 0.07
38 | C26U G51U | 0.17
39 | C26U G51A | 0.45
40 | C27A G30C | 0.03
41 | C27A G30U | 0.03
42 | C27A G30A | 0.02
43 | C26U G48U | 0.08
44 | C26U G48A | 0.82
45 | C26U G48C | 0.1
46 | C26G G49A | 0.04
47 | C26G G49C | 0.03
48 | C26G G49U | 0.04

Row | Variant | self-cleavage
49 | C27G G50C | 0.05
50 | C27G G50A | 0.09
51 | C27G G50U | 0.07
52 | C26U G54A | 0.38
53 | C26U G54U | 0.62
54 | C26U G54C | 0.3
55 | C26U C52G | 0.84
56 | C26U C52U | 0.98
57 | C26U C52A | 0.71
58 | C26U G45C | 0.04
59 | C26U G45A | 0.07
60 | C26U G45U | 0.04
61 | C27G G34C | 0.05
62 | C27G G34A | 0.07
63 | C27G G34U | 0.08
64 | C26U G30C | 0.04
65 | C26U G30U | 0.03
66 | C26U G30A | 0.03
67 | C27G G49C | 0.03
68 | C27G G49A | 0.04
69 | C27G G49U | 0.04
70 | C27G G30A | 0.02
71 | C27G G30C | 0.02
72 | C27G G30U | 0.02

Row | Variant | self-cleavage
73 | C26G U12C | 0.05
74 | C26G U12A | 0.07
75 | C26G U12G | 0.07
76 | C27A U24C | 0.06
77 | C27A U24G | 0.02
78 | C27A U24A | 0.04
79 | C26U G35U | 0.88
80 | C26U G35A | 0.9
81 | C26U G35C | 0.09
82 | C26G G48U | 0.08
83 | C26G G48C | 0.74
84 | C27G G47A | 0.15
85 | C27G G47C | 0.86
86 | C27G G47U | 0.21
87 | C27G C31G | 0.06
88 | C27G C31U | 0.06
89 | C27G C31A | 0.01
90 | C27U C31A | 0.02
91 | C27U C31U | 0.07
92 | C27U C31G | 0.06
93 | C26U G47A | 0.08
94 | C26U G47C | 0.07
95 | C26U G47U | 0.06
96 | C26U G22A | 0.91

Row | Variant | self-cleavage
97 | C26U G22C | 0.08
98 | C26U G22U | 0.74
99 | C27G G48U | 0.02
100 | C27G G48A | 0.04
101 | C27G G48C | 0.03
102 | C26U C33G | 0.07
103 | C26U C33A | 0.09
104 | C26U C33U | 0.32
105 | C26U G34A | 0.92
106 | C26U G34U | 0.83
107 | C26U G34C | 0.56
108 | C27A G51C | 0.05
109 | C27A G51U | 0.05
110 | C27A G51A | 0.1
111 | C27G U43A | 0.08
112 | C27G U43G | 0.06
113 | C27G U43C | 0.06
114 | C27U G49A | 0.05
115 | C27G G42U | 0.02
116 | C27G G42A | 0.06
117 | C27G G42C | 0.07
118 | C26G G53U | 0.06
119 | C26G G53C | 0.03
120 | C26G G53A | 0.11

Row | Variant | self-cleavage
121 | C27U C52G | 0.25
122 | C27U C52U | 0.37
123 | C27U C52A | 0.21
124 | C27A G45U | 0.07
125 | C27A G45A | 0.06
126 | C27A G45C | 0.03
127 | C27U G48U | 0.03
128 | C27U G48A | 0.04
129 | C27U G48C | 0.05
130 | C26U | 0.98
131 | C27U G47U | 0.11
132 | C27U G47A | 0.88
133 | C27U G47C | 0.42
134 | C27G G23U | 0.02
135 | C27G G23C | 0.03
136 | C27G G23A | 0.05
137 | C27A G42C | 0.06
138 | C27A G42A | 0.08
139 | C27A G42U | 0.05
140 | C26U U24C | 0.07
141 | C26U U24A | 0.06
142 | C26U U24G | 0.04
143 | C27U G44A | 0.08
144 | C27U G44C | 0.1

Row | Variant | self-cleavage
145 | C27U G44U | 0.12
146 | C26U U18C | 0.88
147 | C26U U18G | 0.93
148 | C26U U18A | 0.88
149 | C27G C33G | 0.05
150 | C27G C33A | 0.03
151 | C27G C33U | 0.05
152 | C27G G22A | 0.05
153 | C27G G22C | 0.03
154 | C27G G22U | 0.04
155 | C26U G44C | 0.92
156 | C26U G44A | 0.4
157 | C26U G44U | 0.71
158 | C27A G54A | 0.12
159 | C27A G54C | 0.11
160 | C27A G54U | 0.35
161 | C26U U37C | 1
162 | C26U U37G | 1.03
163 | C26U U37A | 0.79
164 | C26G G54A | 0.08
165 | C26G G54U | 0.15
166 | C26G G54C | 0.08
167 | C27G G45A | 0.02
